Assay results from different studies.
Lines come from different studies, so protocols differ.
Target: Serine/threonine-protein kinase NLK (NLK, Homo sapiens, UniProt Q9UBE8)
One construct used (Q9UBE8 1-527): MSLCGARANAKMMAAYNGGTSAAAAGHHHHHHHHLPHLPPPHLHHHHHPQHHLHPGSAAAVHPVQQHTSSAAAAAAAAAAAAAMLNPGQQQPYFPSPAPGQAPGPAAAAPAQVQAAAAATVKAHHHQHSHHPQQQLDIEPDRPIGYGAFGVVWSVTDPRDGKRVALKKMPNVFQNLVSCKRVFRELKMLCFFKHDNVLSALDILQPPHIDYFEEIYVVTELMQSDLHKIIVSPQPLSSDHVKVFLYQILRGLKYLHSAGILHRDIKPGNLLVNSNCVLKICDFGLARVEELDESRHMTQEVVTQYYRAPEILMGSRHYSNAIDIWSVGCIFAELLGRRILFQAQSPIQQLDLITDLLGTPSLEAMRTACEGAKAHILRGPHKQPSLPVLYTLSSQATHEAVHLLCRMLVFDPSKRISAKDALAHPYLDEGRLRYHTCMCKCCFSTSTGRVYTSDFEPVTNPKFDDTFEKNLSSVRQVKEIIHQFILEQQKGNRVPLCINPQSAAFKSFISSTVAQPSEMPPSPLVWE

The remaining binding of `Cc1nn(C)cc1-c1nc2c(N3CCN(Cc4ccc(Cl)cc4)CC3)c(Cl)cnc2[nH]1` is reported as 72% (binding, competition with immobilised ligand; 1 µM).
`Cn1cc(-c2cc(F)cc(N3CCn4c(cc5c4CCCC5)C3=O)c2CO)cc(Nc2ccc(N3CCN(C4COC4)CC3)cn2)c1=O` has an inhibition of -4% (enzyme activity, inhibitor; 0.1 µM).
For `O=c1[nH]c2ccccc2n1C1CCN(Cc2ccc(-c3[nH]c4cc5ncnc5cc4nc3-c3ccccc3)cc2)CC1`, the remaining signal was 104% (cell-free assay; 0.5 µM).
`COc1ncccc1-c1cnn2ccc(N3CCN(C(=O)OC(C)C)CC3)nc12` gave a remaining binding of 100% (binding, competition with immobilised ligand; 1 µM).
With `COc1cc(Nc2ncc(F)c(Nc3ccc4c(n3)NC(=O)C(C)(C)O4)n2)cc(OC)c1OC` the inhibition was 0% (binding; 10 µM).
`Cn1cncc1[C@@](O)(COc1ccc(C#N)cc1-c1ccc(OC(F)(F)F)cc1)c1ccc(C#N)cc1` gave a remaining binding of 100% (cell-free assay, competition with immobilised ligand; 1 µM).
The inhibition of `Cn1cc(-c2cccc(N3CCc4c(sc5c4CC(C)(C)C5)C3=O)c2CO)cc(Nc2ccncn2)c1=O` is reported as -10% (enzyme activity, inhibitor; 1 µM).
The remaining binding of `Nc1ncc(-c2nc(N3CCOCC3)nc(N3CCOCC3)n2)c(C(F)F)n1` is reported as 88% (binding, competition with immobilised ligand; 10 µM).
With `N#CC1(c2ccccn2)CCN(Cc2cc(C(=O)O)c(=O)n3ccccc23)CC1` the remaining binding was 100% (cell-free assay, competition with immobilised ligand; 1 µM).
